The test system of one series is MDCK. The series is described as follows: Cytotoxicity against MDCK cells assessed as cell viability after 72 hrs by MTT assay. It is filed as cell-based, Canis lupus familiaris. The settings on record: dog. For orientation: Tetrazolium assays rely on reduction of a dye to a coloured formazan, in cell work by metabolically active cells.
In series [1] the target is Neuraminidase (Influenza A virus) (UniProt B4URF0). Kind of series: Inhibition of Influenza A virus A/PR/8/34 (H1N1) neuraminidase activity measured in infected MDCK cells using MUNANA as substrate assessed as fluorescence intensity after 48 hrs. It is filed as cell-based. Conditions: Influenza A virus (A/Puerto Rico/8/1934(H1N1)). An outline of the steps:
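MDCK cells (2 × 10^4/well) infected with A/PR/8/34 at MOI 0.01, with samples (0.7–166 μM, DMEM with 1% DMSO) added at the same time. After 1 h at 37 °C the cells were washed and fresh sample-containing DMEM added for 48 h. Supernatant NA activity was read with MUNANA for 45 min at 37 °C (ex 355/em 485 nm). Triplicate runs; EC50 by linear extrapolation; ribavirin 0.8–200 μM control.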

Series [2] is described as follows: Selectivity index, ratio of cytotoxicity for MDCK cells to EC50 for Influenza A virus A/PR/8/34 (H1N1) neuraminidase activity. It is filed as toxicity, cell-based. Conditions: dog, read-out: Selectivity Index. The gist of the method: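 SI calculated as CC50/EC50, with CC50 from the 72 h MDCK AlamarBlue assay and EC50 from the MUNANA neuraminidase assay on supernatants of PR8-infected MDCK cells at 48 h.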

The source made the active and inactive calls. No cut-off for these calls is given here.

These results are taken from ChEMBL document CHEMBL3580604, “Flavonoids from Matteuccia struthiopteris and Their Anti-influenza Virus (H1N1) Activity” (J Nat Prod, 2015).

Neuraminidase (Influenza A virus), sequence (B4URF0 as listed by the source): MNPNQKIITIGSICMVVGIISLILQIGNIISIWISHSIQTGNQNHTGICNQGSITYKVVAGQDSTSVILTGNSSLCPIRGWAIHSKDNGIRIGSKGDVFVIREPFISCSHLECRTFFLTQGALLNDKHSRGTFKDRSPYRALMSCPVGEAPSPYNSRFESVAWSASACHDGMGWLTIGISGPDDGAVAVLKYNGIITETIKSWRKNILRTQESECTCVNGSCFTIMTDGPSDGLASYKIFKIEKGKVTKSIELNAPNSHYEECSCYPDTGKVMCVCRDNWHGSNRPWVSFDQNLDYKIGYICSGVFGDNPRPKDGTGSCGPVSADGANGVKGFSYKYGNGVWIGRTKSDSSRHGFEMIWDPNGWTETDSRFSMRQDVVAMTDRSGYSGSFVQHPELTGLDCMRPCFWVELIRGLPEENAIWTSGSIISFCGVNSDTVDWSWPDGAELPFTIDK

As to `COC(=O)C1(O)CC(C)OC1O[C@H]1[C@H](Oc2c(-c3ccc(O)cc3)oc3cc(O[C@@H]4O[C@@H](C)[C@H](O)[C@@H](O)[C@H]4O)cc(O)c3c2=O)O[C@@H](C)[C@H](O)[C@H]1O` (stereo partly drawn), the Activity result in the series on MDCK was “Non-toxic”. Also, the inhibition result in series [1] was “inactive”.
The matching figures for `CC(=O)O[C@@H]1[C@@H](O)[C@@H](O[C@@H]2O[C@H](CO)[C@@H](O)[C@H](O)[C@H]2O)[C@H](Oc2c(-c3ccc(O)cc3)oc3cc(O[C@@H]4O[C@@H](C)[C@H](O)[C@@H](O)[C@H]4O)cc(O)c3c2=O)O[C@H]1C`: “Non-toxic” and “inactive”.
Regarding `C[C@@H]1O[C@@H](Oc2cc(O)c3c(=O)c(O[C@@H]4O[C@@H](C)[C@H](O)[C@@H](O)[C@H]4O[C@@H]4O[C@@H](C)[C@H](O)[C@@H](O)[C@H]4O)c(-c4ccc(O)cc4)oc3c2)[C@H](O)[C@H](O)[C@H]1O`, the Activity entry in the series with MDCK is “Non-toxic”. Besides, the inhibition result in series [1] is “inactive”.
On to `COc1c(O)cc(C2CC(=O)c3c(O)c(C)c(O)c(C)c3O2)cc1O` (stereo not drawn), for which the selectivity ratio in series [2] is 3.1. The Activity result in the series with MDCK was “Non-toxic”.
Consider `CC(=O)O[C@@H]1[C@@H](O)[C@@H](O[C@@H]2O[C@H](CO)[C@@H](O)[C@@H](O)[C@H]2O)[C@H](Oc2c(-c3ccc(O)cc3)oc3cc(O[C@@H]4O[C@@H](C)[C@H](O)[C@@H](O)[C@H]4O)cc(O)c3c2=O)O[C@H]1C`, for which the Activity result with MDCK was “Non-toxic”. Also, the inhibition result in series [1] was “inactive”.
As for `O=c1c(O[C@@H]2O[C@H](CO)[C@@H](O)[C@H](O)[C@H]2O)c(-c2ccc(O)cc2)oc2cc(O)cc(O)c12` [ASTRAGALIN], the selectivity ratio in series [2] is 12.4. In addition, the Activity entry in the series with MDCK is given as “Non-toxic”.
Take `C[C@@H]1O[C@@H](Oc2cc(O)c3c(=O)c(O[C@@H]4O[C@@H](C)[C@H](O)[C@@H](O)[C@H]4O[C@@H]4O[C@H](CO)[C@@H](O)[C@@H](O)[C@H]4O)c(-c4ccc(O)cc4)oc3c2)[C@H](O)[C@H](O)[C@H]1O`: the Activity entry in the series on MDCK is recorded as “Non-toxic”. In series [1], the inhibition entry was “inactive”.
The matching figures for `COC(=O)C(C)OC(O[C@H]1[C@H](Oc2c(-c3ccc(O)cc3)oc3cc(O[C@@H]4O[C@@H](C)[C@H](O)[C@@H](O)[C@H]4O)cc(O)c3c2=O)O[C@@H](C)[C@H](O)[C@H]1O)C(O)C(=O)OC` (stereo partly drawn): “Non-toxic” and “inactive”.
In the case of `COc1c(O)cc([C@@H]2CC(=O)c3c(O)c(C)c(O[C@@H]4O[C@H](CO)[C@@H](O)[C@H](O)[C@H]4O)c(C)c3O2)cc1O`, the selectivity ratio in series [2] amounted to 34.4. Further, the Activity result in the series with MDCK is “Non-toxic”.
